From ChEMBL document CHEMBL4024708, “Recent synthetic and medicinal perspectives of dihydropyrimidinones: A review” (Eur J Med Chem, 2017) come the findings set out here.

Values after ≈ are worked out from the molar mass of the structure shown.

One data set concerns Rattus norvegicus. The experiment in a line: Anti-inflammatory activity in rat assessed as inhibition of carrageenan-induced hind paw edema at 10 mg/kg, po pretreated for 1 hr followed by carrageenan challenge measured after 3 hrs by plethysmometer relative to control. The data set is classed as functional. Put shortly: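 Albino rats; carrageenan-induced paw edema test after Winter et al., with diclofenac sodium as reference standard. Percentage reduction in inflammation recorded 3 h after carrageenan, relative to carrageenan-only animals.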
A general note: In the carrageenan paw model, swelling and tenderness develop within hours.

The test system of the next data set is Klebsiella pneumoniae. The experiment in a line: Antibacterial activity against Klebsiella pneumoniae MTCC 7028 by spectrophotometric method. It is filed as functional. Put shortly:
(§1)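 Serial broth dilution, 200 to 15.625 μg/mL, in nutrient broth, sonicated 10 min. Inoculum gave a starting density of 10^3–10^4 CFU/mL. Flasks were shaken at 200 rpm and 37 °C, and growth followed by the rise in absorbance at 600 nm. MIC is the lowest concentration inhibiting the organism. Controls: compound without inoculum, and inoculum without compound.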

The next data set has as its system Pseudomonas aeruginosa. The experiment in a line: Antibacterial activity against Pseudomonas aeruginosa MTCC 2581 by spectrophotometric method. It is filed as functional. Put shortly: as §1
In a further data set the test system is Staphylococcus aureus. The experiment in a line: Antibacterial activity against Staphylococcus aureus MTCC 3160 by spectrophotometric method. It is filed as functional. Put shortly:
as §1

The nature of data set [1]: Antioxidant activity assessed as cupric ion reducing activity by measuring increase in absorbance at 12.5 ppm by CUPRAC assay. It is filed as functional. Put shortly:
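CUPRAC: reduction of Cu(II) to Cu(I) followed by the increase in absorbance at 450 nm. Sample and distilled water were made up to 4 mL total, near pH 7. Compounds were tested at 12.5–100 ppm, with gallic acid and quercetin as standards.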

Data set [2] relates to Mus musculus. The experiment in a line: Anticonvulsant activity in ip dosed maximal electroshock induced seizure mouse model assessed as suppression of hind limb tonic extension measured at 4 hrs post dose. It is filed as functional. As to conditions: read-out: MED. Put shortly:
(§2)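 Albino mice given the compound ip, suspended in 0.5% methyl cellulose–water, at 30, 100 and 300 mg/kg. Maximal electroshock by corneal electrodes: 50 mA, 60 Hz, 0.2 s. Abolition of hind limb tonic extension scored as protection. Value is the minimum dose active in half or more of the mice.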
(In general: In the maximal electroshock model the usual endpoint is tonic extension of the hind limbs.)

Data set [3] concerns Mus musculus. The experiment in a line: Anticonvulsant activity in ip dosed maximal electroshock induced seizure mouse model assessed as suppression of hind limb tonic extension measured at 0.5 hrs post dose. The following applies: read-out: MED. The data set is classed as functional. Put shortly: as §2
The test system of a further data set is Escherichia coli. The experiment in a line: Antibacterial activity against Escherichia coli MTCC 443 by spectrophotometric method. The data set is classed as functional. Put shortly:
as §1

Data set [4] can be described thus: Antioxidant activity assessed as DPPH free radical scavenging activity at 12.5 ppm after 30 mins in dark by spectrophotometric method relative to control. It is filed as functional. Put shortly:
(§3)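 DPPH (1,1-diphenyl-2-picrylhydrazyl) radical scavenging assay. The change in absorbance was read at 517 nm on a spectrophotometer. Activity is given as percent inhibition of the DPPH radical, calculated as (absorbance of control − absorbance of sample)/absorbance of control × 100.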
For orientation: The DPPH test is a chemical assay of radical scavenging.

Data set [5] in a line: Antioxidant activity assessed as cupric ion reducing activity by measuring increase in absorbance at 100 ppm by CUPRAC assay. The data set is classed as functional. The essentials:
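CUPRAC assay. Sample solution was mixed with distilled water, at a pH close to 7. Reduction of Cu(II) to Cu(I) was followed as the increase in absorbance at 450 nm of the reaction mixture.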

Data set [6] is described as follows: Antioxidant activity assessed as DPPH free radical scavenging activity at 100 ppm after 30 mins in dark by spectrophotometric method relative to control. It is filed as functional. Put shortly: as §3
Data set [7] can be described thus: Half-life in Beagle dog at 0.5 mg/kg, iv by LC-MS analysis. The data set is classed as ADME, organism-based, Canis lupus familiaris. As to conditions: in vivo.
In data set [8] the target is T1, Alpha-1A adrenergic receptor (Homo sapiens, UniProt P35348).
T1 sequence (P35348 whole entry): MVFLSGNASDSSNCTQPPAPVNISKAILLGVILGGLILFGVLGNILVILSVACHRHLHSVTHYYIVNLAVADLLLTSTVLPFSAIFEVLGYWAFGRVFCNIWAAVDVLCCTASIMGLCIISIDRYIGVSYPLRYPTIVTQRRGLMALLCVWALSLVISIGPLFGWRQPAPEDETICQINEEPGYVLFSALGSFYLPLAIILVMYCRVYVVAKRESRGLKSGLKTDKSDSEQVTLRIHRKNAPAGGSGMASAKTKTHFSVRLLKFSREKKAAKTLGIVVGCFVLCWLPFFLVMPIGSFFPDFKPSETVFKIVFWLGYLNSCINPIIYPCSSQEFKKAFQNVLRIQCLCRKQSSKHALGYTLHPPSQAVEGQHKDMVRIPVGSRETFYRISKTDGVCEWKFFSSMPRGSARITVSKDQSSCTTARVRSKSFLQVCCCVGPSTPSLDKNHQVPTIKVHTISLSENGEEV
The experiment in a line: Displacement of [125I]L-762,459 from recombinant human alpha1a adrenergic receptor expressed in mammalian cells measured after 1 hr. It is filed as cell-based.

Regarding `O=C(O)CC1=C(c2ccc(Cl)cc2)NC(=S)NC1c1cccs1` (stereo not drawn), in the data set on Rattus norvegicus, the inhibition in vivo (commonly the relative decrease from the control value, in per cent) at 10 mg/kg is 16%.

As to `CC(=O)C1=C(C)NC(=O)NC1c1ccc([N+](=O)[O-])cc1` (stereo not drawn), in the data set on Klebsiella pneumoniae, the MIC (in general, the lowest concentration that inhibits growth of the organism) fell in the range of 31.2 to 62.5 µg/mL (≈ 114 to 227 µM).

As for `CCC(=O)C1=C(C)NC(=O)NC1c1ccc(OC)cc1` (stereo not drawn), the MIC is 250 µg/mL (≈ 911 µM) in the data set on Pseudomonas aeruginosa (read-out: MIC), 250 µg/mL (≈ 911 µM) in the data set with Staphylococcus aureus and 31.2 to 62.5 µg/mL (≈ 114 to 228 µM) in the data set on Klebsiella pneumoniae. Also, the absorbance in data set [1] amounted to 0.05.

For the compound `COc1ccc(C2C=C(n3nc(-c4ccccc4)nc3-c3ccccc3)N=C(S)N2)c(OC)c1` (stereo not drawn), the figures for the minimal effective dose in the data set with Mus musculus [2] and with Mus musculus [3] were 300 mg/kg and 30 mg/kg, respectively.

`CCC(=O)C1=C(C)NC(=O)NC1c1cc(Cl)cc(Cl)c1` (stereo not drawn): the values for the MIC in the data set with Pseudomonas aeruginosa, against Klebsiella pneumoniae and against Escherichia coli were 15.6 to 31.2 µg/mL (≈ 49.8 to 99.6 µM), 31.2 to 62.5 µg/mL (≈ 99.8 to 200 µM) and 15.6 to 31.2 µg/mL (≈ 49.8 to 99.6 µM), respectively. Moreover, the Activity in data set [4] was 17.3%.

As for `CC(=O)C1=C(C)NC(=O)NC1c1ccccc1` (stereo not drawn), the MIC in the data set on Pseudomonas aeruginosa (read-out: MIC) was 250 µg/mL (≈ 1090 µM); in the data set with Staphylococcus aureus, 62.5 to 125 µg/mL (≈ 271 to 543 µM); with Escherichia coli, 15.6 to 31.2 µg/mL (≈ 67.7 to 135 µM). Moreover, in data set [5], the absorbance was determined as 0.87. Besides, in data set [6], the Activity turned out to be 64.4%.

With `O=C(O)CC1=C(c2ccccc2)N=C(S)NC1c1cccs1` (stereo not drawn), the inhibition in vivo at 10 mg/kg with Rattus norvegicus is 21%.

Regarding `CC(=O)C1=C(C)NC(=O)NC1c1ccc(Cl)cc1` (stereo not drawn), the MIC was 250 µg/mL (≈ 944 µM) with Pseudomonas aeruginosa (read-out: MIC) and 31.2 to 62.5 µg/mL (≈ 118 to 236 µM) in the data set with Klebsiella pneumoniae.

In the case of `NC(=O)N1c2ccccc2C=Cc2ccccc21` [CARBAMAZEPINE], in the data set with Mus musculus [2], the minimal effective dose is 100 mg/kg.

On to `COc1ccc(C2NC(S)=NC(c3ccc(Cl)cc3)=C2CC(=O)O)cc1` (stereo not drawn), for which, in the data set on Rattus norvegicus, the inhibition in vivo at 10 mg/kg was determined as 35%.

As for `SC1=NC(n2nc(-c3ccccc3)nc2-c2ccccc2)=CC(c2ccccc2Cl)N1` (stereo not drawn), the minimal effective dose in the data set on Mus musculus [2] is 300 mg/kg; in the data set on Mus musculus [3], 30 mg/kg.

Take `COCC1=C(C(=O)NCCCN2CCC(c3ccc(F)cc3)CC2)[C@@H](c2ccc(F)c(F)c2)NC(=O)N1`: the half-life (commonly the time needed for the level to fall by half in the phase considered) in [7] was 420 to 480 min.

Turning to `Cc1ccc(C2=C(CC(=O)O)C(c3cccs3)NC(S)=N2)cc1` (stereo not drawn), the inhibition in vivo at 10 mg/kg in the data set on Rattus norvegicus was 10%.

On to `SC1=NC(n2nc(-c3ccccc3)nc2-c2ccccc2)=CC(c2ccc(-c3ccco3)cc2)N1` (stereo not drawn), for which the figures for the minimal effective dose in the data set on Mus musculus [2] and in the data set with Mus musculus [3] were 300 mg/kg and 30 mg/kg, respectively.

Take `Oc1ccc(C2C=C(n3nc(-c4ccccc4)nc3-c3ccccc3)N=C(S)N2)cc1` (stereo not drawn): the minimal effective dose in the data set on Mus musculus [2] worked out at 300 mg/kg; in the data set with Mus musculus [3], 30 mg/kg.

As for `COc1ccc(C2C=C(n3cc(-c4ccccc4)nc3-c3ccccc3)N=C(S)N2)cc1` (stereo not drawn), the minimal effective dose in the data set on Mus musculus [2] turned out to be 300 mg/kg; in the data set on Mus musculus [3], 100 mg/kg.

`SC1=NC(n2nc(-c3ccccc3)nc2-c2ccccc2)=CC(c2ccc(Cl)cc2)N1` (stereo not drawn): the minimal effective dose was found to be 300 mg/kg in the data set on Mus musculus [2] and 30 mg/kg in the data set with Mus musculus [3].

Take `O=C(O)CC1=C(c2ccccc2)N=C(S)NC1c1ccc(Cl)cc1` (stereo not drawn): the inhibition in vivo at 10 mg/kg in the data set with Rattus norvegicus was found to be 30%.

As to `SC1=NC(n2nc(-c3ccccc3)nc2-c2ccccc2)=CC(c2ccc(Br)cc2)N1` (stereo not drawn), the results for the minimal effective dose in the data set with Mus musculus [2] and in the data set with Mus musculus [3] were 300 mg/kg and 100 mg/kg, respectively.

Take `CC1=C(C(=O)NCCCN2CCC(c3ccc(F)c(F)c3)CC2)[C@@H](c2ccc(F)c(F)c2)NC(=O)N1C`: the Ki (in general, the equilibrium dissociation constant of an inhibitor or competing ligand from its target) in data set [8] is 0.18 to 0.39 nM.

As for `CCC(=O)C1=C(C)NC(=O)NC1c1ccc(Cl)cc1` (stereo not drawn), the MIC is 15.6 to 31.2 µg/mL (≈ 56 to 112 µM) in the data set with Pseudomonas aeruginosa, 62.5 to 125 µg/mL (≈ 224 to 448 µM) against Staphylococcus aureus, 31.2 to 62.5 µg/mL (≈ 112 to 224 µM) in the data set with Klebsiella pneumoniae and 15.6 to 31.2 µg/mL (≈ 56 to 112 µM) against Escherichia coli.

Regarding `COCC1=C(C(=O)NCCCN2CCC(C#N)(c3ccc(C#N)cc3)CC2)[C@@H](c2ccc(F)c(F)c2)NC(=O)N1`, in [8], the Ki was found to be 0.16 nM.
